One assay deals with HeLa. The assay is described as follows: Cytotoxicity against human HeLa cells after 48 hrs by MTT assay. It is filed as functional, cell-based. In short, it runs like this:
(§1)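 1 × 10⁴ cells, counted by trypan blue exclusion, were incubated in 96-well plates with a concentration series for 48 h at 37 °C in DMEM with 10% FBS. MTT reagent (5 mg/ml) was added and absorbance read at 570 nm. IC50 was taken from a plot of % viability versus control against concentration. Compounds were first screened at 100 µM, and only those giving ≥50% cytotoxicity went to dose-response.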

The test system of a further assay is MDA-MB-231. Nature of the assay: Cytotoxicity against human MDA-MB-231 cells after 48 hrs by MTT assay. It is filed as functional, cell-based. To be noted: MDA-MB-231, 48 h. A digest of the protocol:
as §1
(Tetrazolium dyes change colour on reduction, which living cells bring about.)

The nature of assay [1]: Cytotoxicity against human ME180 cells after 48 hrs by MTT assay. It is filed as functional, cell-based. As to conditions: ME-180, 48 h. A digest of the protocol: as §1
In assay [2] the test system is MCF7. Nature of the assay: Cytotoxicity against human MCF7 cells after 48 hrs by MTT assay. To be noted: MCF7, 48 h. Format: functional, cell-based. A digest of the protocol:
as §1

The test system of the next assay is HT-29. The assay is described as follows: Cytotoxicity against human HT-29 cells after 48 hrs by MTT assay. Format: functional, cell-based. As to conditions: HT-29, 48 h. In short, it runs like this:
as §1

A further assay concerns MDA-MB-453. Nature of the assay: Cytotoxicity against human MDA-MB-453 cells after 48 hrs by MTT assay. Format: functional, cell-based. To be noted: MDA-MB-453, 48 h. A digest of the protocol:
as §1

In a further assay the test system is PC-3. Nature of the assay: Cytotoxicity against human PC3 cells after 48 hrs by MTT assay. Format: functional, cell-based. As to conditions: PC-3, 48 h. In short, it runs like this:
as §1

Assay [3] relates to MCF7. The assay is described as follows: Cell cycle arrest in human MCF7 cells assessed as accumulation at S phase at 10 uM after 48 hrs by propidium iodide staining (reference value: 10.2%). It is filed as functional.
Assay [4] concerns MCF7. The assay is described as follows: Cell cycle arrest in human MCF7 cells assessed as accumulation at G0/G1 phase at 5 uM after 48 hrs by propidium iodide staining (reference value: 69.2%). Format: functional.
Assay [5] has as its system MCF7. The assay is described as follows: Induction of apoptosis in human MCF7 cells assessed as increase of late apoptotic/necrotic cells at 10 uM after 48 hrs by acridine orange and ethidium bromide staining based fluorescence microscopic analysis. It is filed as functional, cell-based. A digest of the protocol: (§2)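 MCF-7 cells were plated at 1 × 10⁶ cells/ml and treated with compound for 48 h. After acridine orange/ethidium bromide dual staining, cells were viewed 30 min later by fluorescence microscopy through a blue filter. Green homogeneous nuclei were scored as intact, condensed or fragmented chromatin as apoptotic, and orange-red nuclei as late apoptotic/necrotic. At least 200 cells were counted in random fields, and each test was done three times.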

Assay [6] relates to MCF7. Nature of the assay: Ratio of etoposide IC50 to compound IC50 for human MCF7 cells. It is filed as functional.
In assay [7] the test system is MCF7. Nature of the assay: Cell cycle arrest in human MCF7 cells assessed as accumulation at S phase at 5 uM after 48 hrs by propidium iodide staining (reference value: 10.2%). It is filed as functional.
The test system of assay [8] is MCF7. Nature of the assay: Induction of morphological change in human MCF7 cells assessed as cell shrinkage at 10 uM after 48 hrs by acridine orange and ethidium bromide staining based fluorescence microscopic analysis. It is filed as functional. In short, it runs like this: as §2
The test system of assay [9] is MCF7. Nature of the assay: Cell cycle arrest in human MCF7 cells assessed as accumulation at G2/M phase at 10 uM after 48 hrs by propidium iodide staining (reference value: 14.9%). Format: functional.
Assay [10] concerns MCF7. The assay is described as follows: Induction of morphological change in human MCF7 cells assessed as membrane blebbing at 10 uM after 48 hrs by acridine orange and ethidium bromide staining based fluorescence microscopic analysis. Format: functional, cell-based. A digest of the protocol:
as §2

The test system of assay [11] is MCF7. Nature of the assay: Cell cycle arrest in human MCF7 cells assessed as accumulation at G2/M phase at 5 uM after 48 hrs by propidium iodide staining (reference value: 14.9%). Format: functional.
In assay [12] the test system is MCF7. The assay is described as follows: Cell cycle arrest in human MCF7 cells assessed as accumulation at G0/G1 phase at 10 uM after 48 hrs by propidium iodide staining (reference value: 69.2%). Format: functional.
For assay [13], the system named is MCF7. The assay is described as follows: Induction of apoptosis in human MCF7 cells assessed as increase of early apoptotic cells at 5 uM after 48 hrs by acridine orange and ethidium bromide staining based fluorescence microscopic analysis. Format: functional, cell-based. In short, it runs like this: as §2
The subject of assay [14] is MCF7. Nature of the assay: Induction of morphological change in human MCF7 cells assessed as chromatin condensation with destructive fragmentation of nucleus at 10 uM after 48 hrs by acridine orange and ethidium bromide staining based fluorescence microscopic analysis. Format: functional, cell-based. In short, it runs like this: as §2

Active and inactive are the calls of the source. No cut-off for these calls is given here. Where only a bound is given, the exact number is not on record here.

From ChEMBL document CHEMBL3112475, “Synthesis of novel ring-A fused hybrids of oleanolic acid with capabilities to arrest cell cycle and induce apoptosis in breast cancer cells” (Eur J Med Chem, 2014) come the findings set out here.

Turning to `COC(=O)[C@]12CCC(C)(C)C[C@H]1C1=CC[C@@H]3[C@@]4(C)CCC(=O)C(C)(C)[C@@H]4CC[C@@]3(C)[C@]1(C)CC2`, the IC50 was more than 100 µM in the assay on HeLa; more than 100 µM in the assay on MDA-MB-231; more than 100 µM in [1]; 78.7 µM with MCF7 [2]; more than 100 µM in the assay on HT-29; more than 100 µM in the assay with MDA-MB-453. Besides, in the assay with PC-3, the IC50 was more than 100 µM.

For `COC(=O)[C@]12CCC(C)(C)C[C@H]1C1=CC[C@@H]3[C@@]4(C)Cc5c(-c6ccccc6)nc(=O)[nH]c5C(C)(C)[C@@H]4CC[C@@]3(C)[C@]1(C)CC2`, the IC50 with HeLa is more than 100 µM; in the assay on MDA-MB-231, more than 100 µM; in assay [1] it was more than 100 µM; in the assay on MCF7 [2], 78.9 µM; in the assay with HT-29, more than 100 µM; with MDA-MB-453, 96.7 µM. Besides, half-maximal inhibition in the assay with PC-3 (IC50) required 87.4 µM.

Take `COC(=O)[C@]12CCC(C)(C)C[C@H]1C1=CC[C@@H]3[C@@]4(C)C/C(=C\c5ccccc5)C(=O)C(C)(C)[C@@H]4CC[C@@]3(C)[C@]1(C)CC2`: the half-maximal inhibitory concentration (IC50) in the assay with HeLa was more than 100 µM; with MDA-MB-231 it was more than 100 µM; in assay [1], more than 100 µM; with MCF7 [2], 71.7 µM; in the assay with HT-29, more than 100 µM; in the assay with MDA-MB-453 it was more than 100 µM. The half-maximal inhibitory concentration (IC50) in the assay on PC-3 is more than 100 µM.

As to `COC(=O)[C@]12CCC(C)(C)C[C@H]1C1=CC[C@@H]3[C@@]4(C)Cc5c(-c6ccccc6)nc(N)nc5C(C)(C)[C@@H]4CC[C@@]3(C)[C@]1(C)CC2`, the IC50 in the assay with HeLa turned out to be 45.1 µM; in the assay on MDA-MB-231, 16.3 µM; in [1] it was 16.7 µM; in the assay on MCF7 [2], 10.6 µM; in the assay on HT-29 it was 30.7 µM; in the assay with MDA-MB-453, 12.6 µM. Further, the midpoint of inhibition in the assay on PC-3, the IC50, lay at 75.3 µM. The Activity is 19.8% in the assay with MCF7 [3]; 62.4% with MCF7 [4]; 13% in the assay with MCF7 [7]; 14.2% with MCF7 [9]; 17.8% with MCF7 [11]; 59.4% in the assay with MCF7 [12]. Also, the result in the assay with MCF7 [5], with MCF7 [8], with MCF7 [10], in the assay on MCF7 [13] and with MCF7 [14] was Active. The “Ratio IC50” value with MCF7 [6] was 2.

Consider `CC1(C)CC[C@]2(C(=O)O)CC[C@]3(C)C(=CC[C@@H]4[C@@]5(C)CC[C@H](O)C(C)(C)[C@@H]5CC[C@]43C)[C@@H]2C1` [OLEANOLIC_ACID], for which the concentration for half-maximal inhibition (IC50) (in the assay with HeLa; in the assay on MDA-MB-231; in assay [1]; in the assay with MCF7 [2]; with HT-29; with MDA-MB-453) was more than 100 µM throughout. The same compound returned an IC50 with PC-3 of more than 100 µM.

As to `COc1cc([C@@H]2c3cc4c(cc3[C@@H](O[C@@H]3O[C@@H]5CO[C@@H](C)O[C@H]5[C@H](O)[C@H]3O)[C@H]3COC(=O)[C@H]23)OCO4)cc(OC)c1O` [ETOPOSIDE], the concentration for half-maximal inhibition (IC50) amounted to 4.71 µM in the assay on HeLa; 24.2 µM in the assay with MDA-MB-231; 8.9 µM in assay [1]; 23.9 µM in the assay on MCF7 [2]; 21.4 µM in the assay on HT-29; 14.4 µM with PC-3.

Regarding `COc1cccc2c1C(=O)c1c(O)c3c(c(O)c1C2=O)C[C@@](O)(C(=O)CO)C[C@@H]3O[C@H]1C[C@H](N)[C@H](O)[C@H](C)O1` [DOXORUBICIN], the IC50 with HeLa was determined as 0.36 µM; in [1] it was 0.39 µM; with MDA-MB-453, 1.99 µM; with PC-3 it was 0.19 µM.

Turning to `COC(=O)[C@]12CCC(C)(C)C[C@H]1C1=CC[C@@H]3[C@@]4(C)Cc5c(nn(-c6ccccc6)c5-c5ccccc5)C(C)(C)[C@@H]4CC[C@@]3(C)[C@]1(C)CC2`, the IC50 (with HeLa; in the assay on MDA-MB-231; in assay [1]; in the assay with MCF7 [2]; in the assay on HT-29; with MDA-MB-453) was more than 100 µM in each case. Moreover, the IC50 in the assay with PC-3 was more than 100 µM.

Regarding `COC(=O)[C@]12CCC(C)(C)C[C@H]1C1=CC[C@@H]3[C@@]4(C)Cc5c(-c6ccccc6)nc(=S)[nH]c5C(C)(C)[C@@H]4CC[C@@]3(C)[C@]1(C)CC2`, the IC50 is 75.4 µM in the assay on HeLa; 75.5 µM in the assay on MDA-MB-231; more than 100 µM in assay [1]; 30.9 µM in the assay on MCF7 [2]; 69 µM in the assay on HT-29; 40.6 µM with MDA-MB-453. In the assay on PC-3, this compound showed a 50% inhibitory concentration (IC50) of more than 100 µM.

Turning to `COC(=O)[C@]12CCC(C)(C)C[C@H]1C1=CC[C@@H]3[C@@]4(C)C[C@@H]5C(=NN[C@H]5c5ccccc5)C(C)(C)[C@@H]4CC[C@@]3(C)[C@]1(C)CC2`, the half-inhibitory concentration (IC50) in the assay with HeLa was more than 100 µM; in the assay with MDA-MB-231, more than 100 µM; in assay [1], more than 100 µM; in the assay on MCF7 [2] it was 96.6 µM; in the assay on HT-29 it was more than 100 µM; in the assay on MDA-MB-453, more than 100 µM. In addition, in the assay on PC-3, the half-inhibitory concentration (IC50) is more than 100 µM.

As for `COC(=O)[C@]12CCC(C)(C)C[C@H]1C1=CC[C@@H]3[C@@]4(C)Cc5c(noc5-c5ccccc5)C(C)(C)[C@@H]4CC[C@@]3(C)[C@]1(C)CC2`, the half-maximal inhibitory concentration (IC50) in the assay with HeLa is more than 100 µM; with MDA-MB-231, more than 100 µM; in [1], more than 100 µM; with MCF7 [2] it was 88.2 µM; in the assay with HT-29 it was more than 100 µM; in the assay with MDA-MB-453, more than 100 µM. The IC50 in the assay with PC-3 is more than 100 µM.

A word on the IC50: it is the point on the concentration scale where inhibition reaches its midpoint.
